Here are results for 27 molecules from ChEMBL document CHEMBL4359909, “De novo design approaches targeting an envelope protein pocket to identify small molecules against dengue virus” (Eur J Med Chem, 2019).

The structures appear in SMILES notation. Converted amounts (≈) assume the structure as drawn. The source made the active and inactive calls.

The test system of one data set is dengue virus type 2. The data set can be described thus: Antiviral activity against DENV-2 infected in human A549 or Mesocricetus auratus BHK21 cells preincubated for 30 mins further incubated for 1 hr followed by replacement of fresh medium containing compounds and measured at 8 hrs post infection by renilla luciferase assay. In kind it is functional, organism-based. The method in brief: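 Reporter DENV-2 carrying Renilla luciferase, MOI 1. Inoculum preincubated 30 min with compound, left on cells 1 h, then replaced by fresh medium containing compound. Luciferase read at 8 h p.i., reflecting entry and translation of incoming genome. EC50 is the concentration giving a two-fold drop in luciferase versus control; mean of at least two independent experiments.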

Data set [1] is described as follows: Cytotoxicity against human A549 cells assessed as reduction in cell viability after 48 hrs by MTT assay. In kind it is cell-based. (In general: Tetrazolium assays rely on reduction of a dye to a coloured formazan, in cell work by metabolically active cells.)
The nature of data set [2]: Selectivity index, ratio of CC50 for human A549 or Mesocricetus auratus BHK21 cells to EC50 for antiviral activity against DENV-2 infected in A549or Mesocricetus auratus BHK21 cells. In kind it is toxicity. As to conditions: read-out: Ratio CC50/EC50.
The subject of another data set is A549. As to the kind of experiment: Cytotoxicity against human A549 cells at 50 uM after 48 hrs by MTT assay. It is filed as cell-based. Particulars: a549, 48 h.
The subject of a further data set is Dengue virus. As to the kind of experiment: Antiviral activity in DENV infected in cells assessed as reduction in intracellular viral RNA level after 48 hrs by RT-PCR analysis.
Data set [3] can be described thus: Half life in simulated intestinal fluid at 50 uM measured up to 120 mins at pH 6.8 by HPLC-MS analysis. It is filed as ADME. Summed up:
(§1)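 DMSO stock diluted in acetonitrile, added to PBS (pH 7.4), SGF (pH 1.2) or SIF (pH 6.8) at 50 μM final; shaking water bath 37°C, triplicate. Samples at 0–120 min quenched with acetonitrile containing warfarin internal standard, centrifuged, diluted in methanol:water, analysed by HPLC-MS (C18, ESI positive); quantified by peak area ratio to internal standard.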

Data set [4] is described as follows: Solubility in PBS at 1 mg incubated for 24 hrs in shaker and measured after 24 hrs by shake-flask method based UV-VIS-NIR spectrophotometric analysis. In kind it is physicochemical. The method in brief:
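Shake-flask method: 1.0 mg compound in 1 mL PBS (pH 7.4), mixed at 1500 rpm at 37 °C for 24 h, then held at 37 °C for 24 h. Filtered at 0.2 µm and read by UV-VIS-NIR spectrophotometry against a calibration curve. Reported as mean ± SD of two independent experiments run in triplicate.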

A short description of data set [5]: Solubility in simulated gastric fluid at 1 mg incubated for 24 hrs in shaker and measured after 24 hrs by shake-flask method based UV-VIS-NIR spectrophotometric analysis. It is filed as physicochemical. Summed up:
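Shake-flask method: 1.0 mg compound in 1 mL simulated gastric fluid (pH 1.2), mixed at 1500 rpm at 37 °C for 24 h, then held at 37 °C for 24 h. Filtered at 0.2 µm and read by UV-VIS-NIR spectrophotometry against a calibration curve. Reported as mean ± SD of two independent experiments run in triplicate.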

A short description of data set [6]: Half life in simulated gastric fluid at 50 uM measured up to 120 mins at pH 1.2 by HPLC-MS analysis. In kind it is ADME. The method in brief:
as §1

Data set [7] can be described thus: Half life in PBS at 50 uM measured up to 120 mins at pH 7.4 by HPLC-MS analysis. It is filed as physicochemical. Summed up: as §1
A short description of data set [8]: Solubility in simulated intestinal fluid at 1 mg incubated for 24 hrs in shaker and measured after 24 hrs by shake-flask method based UV-VIS-NIR spectrophotometric analysis. In kind it is physicochemical. Summed up:
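Shake-flask method: 1.0 mg compound in 1 mL simulated intestinal fluid (pH 6.8), mixed at 1500 rpm at 37 °C for 24 h, then held at 37 °C for 24 h. Filtered at 0.2 µm and read by UV-VIS-NIR spectrophotometry against a calibration curve. Reported as mean ± SD of two independent experiments run in triplicate.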

A short description of data set [9]: Half life in mouse plasma at 50 uM measured up to 120 mins by HPLC-MS analysis. In kind it is ADME, cell-free. Summed up: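 Mouse plasma diluted to 80% with PBS, preheated; compound added at 50 μM final from DMSO stock; 37°C shaking, triplicate. Samples at 0–120 min deproteinized with cold acetonitrile plus warfarin internal standard, centrifuged at 4°C, supernatant diluted in methanol:water, HPLC-MS; peak area ratio to internal standard. Enalapril positive control.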

A word on the EC50: it is the concentration that produces a half-maximal response. A low value points to higher potency in that assay. In general, CC50 refers to the concentration giving 50% cytotoxicity. In the case of `Clc1ccc(/C=N/Nc2ccnc(NCCN3CCOCC3)n2)c(Cl)c1`, in the data set on dengue virus type 2, the EC50 was 10.6 µM. Also, the CC50 at 48 h in data set [1] is 76.5 µM. For the same molecule, in data set [2], the selectivity ratio was determined as 8.

`O=C(Nc1ccnc(NCCN2CCOCC2)n1)c1ccc(-c2ccccn2)s1` yielded an EC50 in the data set on dengue virus type 2 of 3.3 µM. The CC50 at 48 h in data set [1] was found to be 10.5 µM. For the same molecule, the selectivity ratio in [2] came to 4.

In the data set on dengue virus type 2, `Cc1ccc(-c2ccc(Nc3ccnc(NC4CC(C)(C)NC(C)(C)C4)n3)cc2)cc1` gave a concentration for a half-maximal effect (EC50) of 1.51 µM. Besides, in [1], the cytotoxic concentration (CC50) at 48 h came to 12 µM. Besides, the selectivity ratio in data set [2] amounted to 8.

Take `COc1ccc(CNc2ccnc(NC3CC(C)(C)NC(C)(C)C3)n2)cc1`: in the data set on dengue virus type 2, a half-maximal effect (EC50) was put at 12.5 µM. Further, the CC50 at 48 h in data set [1] turned out to be 18.3 µM. In addition, the selectivity ratio in data set [2] was determined as 2.

With `Clc1ccc(Nc2ccnc(NCCN3CCOCC3)n2)cc1`, in the data set with dengue virus type 2, the EC50 was found to be 23.6 µM. Also, the CC50 at 48 h in data set [1] came to 89.6 µM. The Activity result with A549 is reported as “Non-Toxic”. Also, in data set [2], the selectivity ratio was determined as 4.

Turning to `OCCN1CCN(c2nccc(Nc3ccc(Cl)cc3)n2)CC1`, the response with dengue virus type 2 was half-maximal at 24 µM (EC50).

Consider `Clc1ccc(-c2ccc(Nc3ccnc(NCc4cccnc4)n3)cc2)cc1`, for which the EC50 in the data set with dengue virus type 2 amounted to 4.1 µM. Further, the CC50 at 48 h in data set [1] worked out at 25.7 µM. Besides, the selectivity ratio in [2] was determined as 6.

In the data set on dengue virus type 2, `Cc1ccc(Nc2ccnc(NCCN3CCOCC3)n2)cc1` had an EC50 of 21.3 µM. For the same molecule, the CC50 at 48 h in data set [1] was above 50 µM. The selectivity ratio in data set [2] is above 2.

`CC1(C)CC(Nc2nccc(NCc3ccc(F)cc3)n2)CC(C)(C)N1` gave an EC50 in the data set with dengue virus type 2 of 1.98 µM. In [1], the CC50 at 48 h is 12.8 µM. For the same molecule, the selectivity ratio in [2] amounted to 7.

With `Cc1ccc(-c2ccc(Nc3ccnc(N4CCN(C)CC4)n3)cc2)cc1`, a half-maximal response in the data set with dengue virus type 2 (EC50) required 4.9 µM. Also, the CC50 at 48 h in data set [1] is 27.7 µM. The selectivity ratio in [2] was 6.

Turning to `Cc1ccc(-c2ccc(Nc3ccnc(NCCN4CCOCC4)n3)cc2)cc1`, the EC50 with dengue virus type 2 was 1.8 µM. The CC50 at 48 h in data set [1] was 10.2 µM. Further, the selectivity ratio in data set [2] was 5.

`OCCN1CCN(c2nccc(Nc3ccc(-c4ccccc4)cc3)n2)CC1` came in with a 50% effective concentration (EC50) with dengue virus type 2 of 19.9 µM.

Molecule `Cc1ccc(CNc2ccnc(NC3CC(C)(C)NC(C)(C)C3)n2)cc1` had an EC50 with dengue virus type 2 of 4.9 µM. Moreover, the CC50 at 48 h in data set [1] was 15.2 µM. Also, the selectivity ratio in [2] stood at 3.

`CC1(C)CC(Nc2nccc(NCc3ccc(Cl)cc3)n2)CC(C)(C)N1`: in the data set with dengue virus type 2, the EC50 is 1.8 µM. In data set [1], the CC50 at 48 h is 21.1 µM. Moreover, the selectivity ratio in [2] was 12.

In the case of `c1ccc(-c2ccc(Nc3ccnc(OCCN4CCOCC4)n3)cc2)cc1`, the EC50 in the data set with dengue virus type 2 came to 39.7 µM.

With `CC1(C)CC(Nc2nccc(Nc3ccc(-c4ccc(Cl)cc4)cc3)n2)CC(C)(C)N1`, the response in the data set with dengue virus type 2 was half-maximal at 0.18 µM (EC50). Besides, the result in the data set on Dengue virus was Active. For the same molecule, the CC50 at 48 h in data set [1] was 9.8 µM. The selectivity ratio in data set [2] was found to be 54.

By half-life is commonly meant the time needed for the level to fall by half in the phase considered. What is called thermodynamic solubility is solubility found after equilibrating the solid with the medium. Regarding `c1ccc(-c2ccc(Nc3ccnc(NCCN4CCCCC4)n3)cc2)cc1`, the half-life at 50 µM in data set [3], in data set [6], in data set [7] and in [9] was above 2 h throughout. The solubility (thermodynamic) at 24 h in data set [4] is 32 µg/mL (≈ 85.7 µM); in data set [5] it was 506 µg/mL (≈ 1350 µM); in data set [8], 324 µg/mL (≈ 867 µM).

On to `Clc1cccc(-c2ccc(Nc3ccnc(NCc4cccnc4)n3)cc2)c1`, for which, in the data set on dengue virus type 2, a half-maximal effect (EC50) was put at 3.4 µM. Besides, the CC50 at 48 h in data set [1] is 18.5 µM. The selectivity ratio in data set [2] came out at 5.

For `CC1(C)CC(Nc2nccc(Nc3ccc(-c4ccccc4)cc3)n2)CC(C)(C)N1`, the half-life at 50 µM in [3], in data set [6], in data set [7] and in data set [9] was above 2 h each time. Moreover, the results for the thermodynamic solubility at 24 h in data set [4], in [5] and in data set [8] were 93 µg/mL (≈ 232 µM), 76 µg/mL (≈ 189 µM) and 580 µg/mL (≈ 1440 µM), respectively.

Regarding `CC1(C)CC(Nc2nccc(Nc3ccc(Cl)cc3)n2)CC(C)(C)N1`, a half-maximal effect in the data set with dengue virus type 2 (EC50) was put at 1.9 µM. Besides, the cytotoxic concentration (CC50) at 48 h in [1] amounted to 18.6 µM. Further, the selectivity ratio in data set [2] amounted to 10.

The molecule `CN1CCN(c2nccc(Nc3ccc(-c4ccc(Cl)cc4)cc3)n2)CC1` gave an EC50 with dengue virus type 2 of 3.3 µM. Further, in [1], the cytotoxic concentration (CC50) at 48 h worked out at 23.5 µM. Also, the selectivity ratio in data set [2] turned out to be 5.

Take `Clc1ccc(Nc2ccnc(NCc3cccnc3)n2)cc1`: a half-maximal response with dengue virus type 2 (EC50) required 24 µM.

For the molecule `Clc1ccc(-c2ccc(Nc3ccnc(NCCN4CCCCC4)n3)cc2)cc1`, the EC50 in the data set with dengue virus type 2 was 1.1 µM. The CC50 at 48 h in data set [1] amounted to 14.3 µM. Also, the selectivity ratio in [2] is 13.

On to `CN1CCN(c2nccc(Nc3ccc(-c4cccc(Cl)c4)cc3)n2)CC1`, for which the EC50 in the data set on dengue virus type 2 is 2.9 µM. Further, the CC50 at 48 h in data set [1] was 15.3 µM. In addition, the selectivity ratio in [2] was found to be 5.

In the data set on dengue virus type 2, `CC1(C)CC(Nc2nccc(Nc3ccc(-c4cccc(Cl)c4)cc3)n2)CC(C)(C)N1` returned an EC50 of 0.54 µM. In addition, the result with Dengue virus was Active. Besides, the CC50 at 48 h in data set [1] was 5.1 µM. The selectivity ratio in [2] amounted to 10.

Molecule `c1ccc(-c2ccc(Nc3ccnc(NCCN4CCOCC4)n3)cc2)cc1` registered an EC50 with dengue virus type 2 of 8.6 µM. Further, in data set [1], the CC50 at 48 h is 59 µM. The selectivity ratio in [2] was 7.

In the data set with dengue virus type 2, `Clc1ccc(CNc2ccnc(NCc3cccnc3)n2)cc1` registered a concentration giving a half-maximal response (EC50) of 23.7 µM.
